Measured values from ChEMBL document CHEMBL1821722, “Design, synthesis and biological evaluation of novel desmuramyldipeptide analogs” (Eur J Med Chem, 2011).
Activity calls are given as the source filed them. The rule behind the calls is not given here.

How the values were obtained:
THP-1 [1] = test: Cytotoxicity against human THP1 cells assessed as LDH release at 20.2 uM; format: cell-based; conditions: thp-1, 20.2 µM
Procedure, shortened: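 LDH leakage into the medium used as the cytotoxicity read-out, taken at the highest concentration tested.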

THP-1 [2] = test: Immunomodulatory effect in human THP1 cells assessed as increase in LPS-induced TNF-alpha release at 2 uM after 24 hrs by sandwich ELISA relative to LPS; format: functional
Procedure, shortened: (§1)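 THP-1 cells at 10⁶ cells/ml in RPMI 1640 with 10% heat-inactivated FCS. Co-incubated 24 h with compound (0.2–200 µM) plus E. coli 0127:B8 LPS 1 ng/ml, DMSO vehicle ≤0.2% final. TNF-α in supernatant expressed as % of LPS-induced release, mean ± SD of 6 samples.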

THP-1 [3] = test: Immunomodulatory effect in human THP1 cells assessed as increase in LPS-induced TNF-alpha release at 200 uM after 24 hrs by sandwich ELISA relative to LPS; format: functional; procedure, shortened: as §1
THP-1 [4] = test: Toxicity in human THP1 cells assessed TNF-alpha release at 20.2 uM after 3 to 24 hrs by sandwich ELISA; format: cell-based; conditions: thp-1, 20.2 µM
Procedure, shortened: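 Time course in THP-1 cells, with release sampled at 3, 8 and 24 h. Cells co-incubated with test agent and 1 ng/ml LPS. Co-incubation was compared with preincubation.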

THP-1 [5] = test: Immunomodulatory effect in human THP1 cells assessed as increase in LPS-induced TNF-alpha release after 24 hrs by sandwich ELISA relative to LPS; format: functional, cell-based; procedure, shortened: as §1
THP-1 [6] = test: Immunomodulatory effect in human THP1 cells assessed as increase in LPS-induced TNF-alpha release at 0.2 uM after 24 hrs by sandwich ELISA relative to LPS; format: functional; procedure, shortened: as §1
PBMC [7] = test: Immunomodulatory effect in human PBMC cells assessed as increase in LPS-induced TNF-alpha release at 20.2 uM after 24 hrs by sandwich ELISA; format: functional, cell-based
PBMC [8] = test: Cytotoxicity against human PBMC assessed as LDH release at 20.2 uM; format: cell-based
THP-1 [9] = test: Immunomodulatory effect in human THP1 cells assessed as increase in LPS-induced TNF-alpha release at 20.2 uM after 24 hrs by sandwich ELISA relative to LPS; format: functional; procedure, shortened: as §1
THP-1 [10] = test: Toxicity in human THP1 cells assessed TNF-alpha release at 20.2 uM after 24 hrs by sandwich ELISA; format: cell-based; conditions: thp-1, 24 h
Procedure, shortened: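 THP-1 in supplemented RPMI 1640 co-incubated 24 h with 20.2 µM compound and 1 ng/ml LPS, DMSO ≤0.2%. TNF-α release expressed as % of the LPS-only response, mean ± SD of 6 samples, Mann-Whitney U test.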

## CC(=O)N[C@H]1C(O)O[C@H](CO)[C@@H](O)[C@@H]1O[C@H](C)C(=O)N[C@@H](C)C(=O)N[C@H](CCC(=O)O)C(N)=O (stereo not given in full) [MURAMYL DIPEPTIDE]
THP-1 [1]
  Activity: Non-toxic
THP-1 [2]
  Activity: 171.8%
THP-1 [3]
  Activity: 306.8%
THP-1 [4]
  Activity: Non-toxic
THP-1 [5]
  Activity: Dose-dependent effect
THP-1 [6]
  Activity: 108%
PBMC [7]
  Activity: Active
PBMC [8]
  Activity: Non-toxic
THP-1 [9]
  Activity: 187.4%
THP-1 [10]
  Activity: Non-toxic
